Converted amounts (≈) assume the structure as drawn.
How the values were obtained:
Assay type in all cases: functional
[1] = test system: Pseudomonas aeruginosa; assay: Antibacterial activity against Pseudomonas aeruginosa after 24 hrs by broth microdilution method
Outline: (§1)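 CLSI broth microdilution in cation-adjusted Mueller-Hinton II broth, final inoculum about 5 × 10^5 CFU/ml for most strains; streptococci supplemented with 2–5% lysed horse blood, H. influenzae in Haemophilus test medium. Aerobic incubation at 35–37°C for 24 h; MIC = lowest concentration with no visible growth.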

[2] = test system: Acinetobacter baumannii; assay: Antibacterial activity against Acinetobacter baumannii after 24 hrs by broth microdilution method; outline: as §1
[3] = test system: Enterobacter sp.; assay: Antibacterial activity against Enterobacter sp.
Outline: (§2)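 Aerobic isolates run by CLSI broth microdilution in cation-adjusted Mueller-Hinton II broth (streptococci plus 2–5% lysed horse blood), about 5 × 10^5 CFU/ml final; 24 h at 35–37°C aerobically; MIC read as lowest concentration without visible growth.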

[4] = test system: Escherichia coli; assay: Antibacterial activity against Escherichia coli after 24 hrs by broth microdilution method; outline: as §1
[5] = test system: Klebsiella pneumoniae; assay: Antibacterial activity against Klebsiella pneumoniae; outline: as §2
[6] = test system: Staphylococcus aureus; assay: Antibacterial activity against ethidium bromide-resistant Staphylococcus aureus BSA678 after 24 hrs by broth microdilution method; conditions: BSA678, 24 h
Outline: (§3)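 Broth microdilution per CLSI in cation-adjusted Mueller-Hinton II broth, final inoculum approximately 5 × 10^5 CFU/ml. Plates were incubated aerobically at 35 to 37°C for 24 h. MIC was the lowest concentration giving no visible growth. Reserpine, where used, was at a final concentration of 20 μg/ml.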

[7] = test system: Staphylococcus aureus; assay: Antibacterial activity against ethidium bromide-resistant Staphylococcus aureus Mu50 after 24 hrs by broth microdilution method; conditions: Mu50, 24 h; outline: as §3
[8] = test system: Staphylococcus aureus; assay: Antibacterial activity against […] Staphylococcus aureus ATCC 29213 after 24 hrs by broth microdilution method; conditions: ATCC 29213, 24 h; outline: as §3
[9] = test system: Staphylococcus aureus; assay: Antibacterial activity against ethidium bromide-resistant Staphylococcus aureus BSA643 after 24 hrs by broth microdilution method; conditions: BSA643, 24 h; outline: as §3
[10] = test system: Haemophilus influenzae; assay: Antibacterial activity against Haemophilus influenzae after 24 hrs by broth microdilution method; outline: as §1
[11] = test system: Moraxella catarrhalis; assay: Antibacterial activity against Moraxella catarrhalis after 24 hrs by broth microdilution method; outline: as §1
[12] = test system: Staphylococcus aureus; assay: Effect on cellular viability of methicillin-sensitive Staphylococcus aureus ATCC 29213 by measuring the time required for recovery at 10 times MIC after 1 hr
Outline: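 S. aureus in log phase, approximately 2–4 × 10^7 CFU/ml in CAMHB, was exposed to 10× MIC for 1 h at 35 to 37°C with shaking, then diluted 1:1,000 into prewarmed CAMHB. Viable counts were taken hourly for 4 to 8 h. PAE = T − C, the time to a 1-log10 rise, treated versus untreated. Mean of two independent experiments.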

[13] = test system: Staphylococcus aureus; assay: Antibacterial activity against […] Staphylococcus aureus ATCC 29213 in presence of 20 ug/ml reserpine after 24 hrs by broth microdilution method; conditions: ATCC 29213, 24 h; outline: as §3
[14] = test system: Staphylococcus aureus; assay: Antibacterial activity against ethidium bromide-resistant Staphylococcus aureus Mu50 in presence of 20 ug/ml reserpine after 24 hrs by broth microdilution method; conditions: Mu50, 24 h; outline: as §3
[15] = test system: Streptococcus pyogenes; assay: Antibacterial activity against Streptococcus pyogenes; outline: as §2
[16] = test system: Neisseria gonorrhoeae; assay: Antibacterial activity against Neisseria gonorrhoeae after 24 hrs by broth microdilution method; outline: as §1
[17] = test system: Streptococcus pneumoniae; assay: Antibacterial activity against Streptococcus pneumoniae by agar dilution method
[18] = test system: Streptococcus viridans; assay: Antibacterial activity against Streptococcus viridans after 24 hrs by broth microdilution method; outline: as §1
[19] = test system: Peptostreptococcus sp.; assay: Antibacterial activity against Peptostreptococcus sp. by agar dilution method
Outline: (§4)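 Anaerobes by CLSI agar dilution on brucella agar with hemin, vitamin K and 5% laked sheep blood; inoculum from 24-h enriched blood agar colonies resuspended in brucella broth to 0.5 McFarland. Plates incubated anaerobically at 35–37°C for 48 h.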

[20] = test system: Cutibacterium acnes; assay: Antibacterial activity against Propionibacterium acnes; outline: as §4
[21] = test system: Bacteroides fragilis; assay: Antibacterial activity against Bacteroides fragilis by agar dilution method; outline: as §4
[22] = test system: Clostridioides difficile; assay: Antibacterial activity against Clostridium difficile by agar dilution method; outline: as §4
[23] = test system: Staphylococcus aureus; assay: Antibacterial activity against methicillin-susceptible Staphylococcus aureus after 24 hrs by broth microdilution method; outline: as §3
[24] = test system: Enterococcus faecalis; assay: Antibacterial activity against Enterococcus faecalis; outline: as §2
[25] = test system: Enterococcus faecium; assay: Antibacterial activity against Enterococcus faecium; outline: as §2
[26] = test system: Legionella pneumophila; assay: Antibacterial activity against Legionella pneumophila after 24 hrs by broth microdilution method
[27] = test system: Mycoplasmoides pneumoniae; assay: Antibacterial activity against Mycoplasma pneumoniae after 24 hrs by broth microdilution method
[28] = test system: Neisseria meningitidis; assay: Antibacterial activity against Neisseria meningitidis after 24 hrs by broth microdilution method; outline: as §1
[29] = test system: Staphylococcus aureus; assay: Antibacterial activity against methicillin-resistant Staphylococcus aureus after 24 hrs by broth microdilution method; outline: as §3

## CC(C)(O/N=C(\C(=O)N[C@@H]1C(=O)N2C(C(=O)[O-])=C(C[n+]3ccccc3)CS[C@H]12)c1csc(N)n1)C(=O)O [CEFTAZIDIME]
[1]
  MIC50: 2 µg/mL (≈ 3.66 µM)
  MIC90: 32 µg/mL (≈ 58.5 µM)
[2]
  MIC50: 4 µg/mL (≈ 7.32 µM)
  MIC90: > 32 µg/mL
[3]
  MIC50: 0.5 µg/mL (≈ 0.915 µM)
  MIC90: > 32 µg/mL
[4]
  MIC50: 0.25 µg/mL (≈ 0.457 µM)
  MIC90: 0.5 µg/mL (≈ 0.915 µM)
[5]
  MIC50: 32 µg/mL (≈ 58.5 µM)
  MIC90: > 32 µg/mL

## CO/N=C1\CN(c2nc3c(cc2F)c(=O)c(C(=O)O)cn3C2CC2)CC1CN (centres undefined) [GEMIFLOXACIN]
[6]
  MIC: 64 µg/mL (≈ 164 µM)
[7]
  MIC: 4 µg/mL (≈ 10.3 µM)
[8]
  MIC: 0.03 µg/mL (≈ 0.077 µM)
[9]
  MIC: 32 µg/mL (≈ 82.2 µM)

## CC1(C)S[C@@H]2[C@H](NC(=O)[C@H](N)c3ccccc3)C(=O)N2[C@H]1C(=O)O [AMPICILLIN]
[10]
  MIC50: > 16 µg/mL
  MIC90: > 16 µg/mL
[1]
  MIC50: > 32 µg/mL
  MIC90: > 32 µg/mL
[11]
  MIC50: 4 µg/mL (≈ 11.4 µM)
  MIC90: 8 µg/mL (≈ 22.9 µM)
[2]
  MIC50: 16 µg/mL (≈ 45.8 µM)
  MIC90: > 32 µg/mL
[3]
  MIC50: > 32 µg/mL
  MIC90: > 32 µg/mL
[4]
  MIC50: 4 µg/mL (≈ 11.4 µM)
  MIC90: > 32 µg/mL
[5]
  MIC50: > 32 µg/mL
  MIC90: > 32 µg/mL

## CCN1CC(C(=O)O)C(=O)c2cc(F)c(N3CCNCC3)cc21 (centres undefined)
[12]
  Post anitbiotic effect: 1.6 h

## CO/N=C(\C(=O)N[C@@H]1C(=O)N2C(C(=O)[O-])=C(C[N+]3(C)CCCC3)CS[C@H]12)c1csc(N)n1 [CEFEPIME]
[2]
  MIC50: 2 µg/mL (≈ 4.16 µM)
  MIC90: 32 µg/mL (≈ 66.6 µM)
[3]
  MIC50: 0.06 µg/mL (≈ 0.125 µM)
  MIC90: 4 µg/mL (≈ 8.32 µM)
[5]
  MIC50: 0.5 µg/mL (≈ 1.04 µM)
  MIC90: 32 µg/mL (≈ 66.6 µM)

## CC[n+]1c(-c2ccccc2)c2cc(N)ccc2c2ccc(N)cc21.[Br-] [HOMIDIUM BROMIDE]
[13]
  MIC: 0.03 µg/mL
[6]
  MIC: 4 µg/mL
[7]
  MIC: 64 µg/mL
[8]
  MIC: 4 µg/mL
[14]
  MIC: 64 µg/mL
[9]
  MIC: 16 µg/mL

## CO/N=C(\C(=O)N[C@@H]1C(=O)N2C(C(=O)O)=C(CSc3nc(=O)c(O)nn3C)CS[C@H]12)c1csc(N)n1 [CEFTRIAXONE]
[15]
  MIC50: 0.03 µg/mL (≈ 0.0541 µM)
  MIC90: 0.03 µg/mL (≈ 0.0541 µM)
[10]
  MIC50: < 0.008 µg/mL
  MIC90: 0.015 µg/mL (≈ 0.027 µM)
[16]
  MIC50: 0.004 µg/mL (≈ 0.00721 µM)
  MIC90: 0.03 µg/mL (≈ 0.0541 µM)
[1]
  MIC50: 64 µg/mL (≈ 115 µM)
  MIC90: > 64 µg/mL
[11]
  MIC50: 0.5 µg/mL (≈ 0.902 µM)
  MIC90: 1 µg/mL (≈ 1.8 µM)
[17]
  MIC50: 0.12 µg/mL (≈ 0.216 µM)
  MIC90: > 2 µg/mL
[18]
  MIC50: 0.12 µg/mL (≈ 0.216 µM)
  MIC90: 1 µg/mL (≈ 1.8 µM)
[2]
  MIC50: 8 µg/mL (≈ 14.4 µM)
  MIC90: > 64 µg/mL
[3]
  MIC50: 0.12 µg/mL (≈ 0.216 µM)
  MIC90: > 64 µg/mL
[4]
  MIC50: 0.06 µg/mL (≈ 0.108 µM)
  MIC90: 0.06 µg/mL (≈ 0.108 µM)
[5]
  MIC50: 16 µg/mL (≈ 28.9 µM)
  MIC90: 32 µg/mL (≈ 57.7 µM)

## C[C@@H](O)[C@H]1C(=O)N2C(C(=O)O)=C(SCCNC=N)C[C@H]12 [IMIPENEM ANHYDROUS]
[19]
  MIC50: 0.06 µg/mL (≈ 0.2 µM)
  MIC90: 0.25 µg/mL (≈ 0.835 µM)
[20]
  MIC50: 0.06 µg/mL (≈ 0.2 µM)
  MIC90: 0.06 µg/mL (≈ 0.2 µM)
[2]
  MIC50: 1 µg/mL (≈ 3.34 µM)
  MIC90: > 16 µg/mL
[3]
  MIC50: 1 µg/mL (≈ 3.34 µM)
  MIC90: 2 µg/mL (≈ 6.68 µM)
[4]
  MIC50: 0.5 µg/mL (≈ 1.67 µM)
  MIC90: 0.5 µg/mL (≈ 1.67 µM)
[5]
  MIC50: 0.5 µg/mL (≈ 1.67 µM)
  MIC90: 1 µg/mL (≈ 3.34 µM)
[21]
  MIC50: 0.25 µg/mL (≈ 0.835 µM)
  MIC90: 0.25 µg/mL (≈ 0.835 µM)
[22]
  MIC50: 4 µg/mL (≈ 13.4 µM)
  MIC90: 4 µg/mL (≈ 13.4 µM)

## C[C@H]1COc2c(N3CCN(C)CC3)c(F)cc3c(=O)c(C(=O)O)cn1c23.C[C@H]1COc2c(N3CCN(C)CC3)c(F)cc3c(=O)c(C(=O)O)cn1c23.O [LEVOFLOXACIN]
[23]
  MIC50: 0.25 µg/mL
  MIC90: > 16 µg/mL
[24]
  MIC50: 16 µg/mL
  MIC90: > 16 µg/mL
[25]
  MIC50: > 16 µg/mL
  MIC90: > 16 µg/mL
[15]
  MIC50: 0.5 µg/mL
  MIC90: 1 µg/mL
[26]
  MIC: 0.015 µg/mL
[27]
  MIC: 0.5 µg/mL
[10]
  MIC50: 0.015 µg/mL
  MIC90: 0.03 µg/mL
[28]
  MIC50: ≤ 0.12 µg/mL
  MIC90: ≤ 0.12 µg/mL
[1]
  MIC50: 0.5 µg/mL
  MIC90: > 8 µg/mL
[11]
  MIC50: 0.03 µg/mL
  MIC90: 0.06 µg/mL
[29]
  MIC50: 16 µg/mL
[17]
  MIC50: 1 µg/mL
  MIC90: 1 µg/mL
[18]
  MIC50: 1 µg/mL
  MIC90: 1 µg/mL
[2]
  MIC50: 0.25 µg/mL
  MIC90: > 8 µg/mL
[3]
  MIC50: 0.03 µg/mL
  MIC90: 0.5 µg/mL
[4]
  MIC50: 0.03 µg/mL
[5]
  MIC50: > 0.25 µg/mL
  MIC90: > 2 µg/mL

Source: ChEMBL document CHEMBL1147099, “In vitro and in vivo antibacterial activities of heteroaryl isothiazolones against resistant gram-positive pathogens” (Antimicrob Agents Chemother, 2007)
